In ChEMBL document CHEMBL1158435, “Identification of a novel inhibitor of JAK2 tyrosine kinase by structure-based virtual screening” (Bioorg Med Chem Lett, 2009):
The source made the active and inactive calls. The calls are words filed in the database; no cut-off is given here.

Tests used:
HEL [1] = assay: Growth inhibition of HEL cells harboring Val617Phe mutation in JAK2 at 25 uM after 72 hrs by trypan blue exclusion assay; type: functional; conditions: Homo sapiens, read-out: GI
Procedure, shortened: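 Screening assay of HEL growth inhibition. HEL cells carry JAK2-Val617Phe on both alleles. Each compound was tested at a single final concentration of 25 μM.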

[2] = target: Proto-oncogene tyrosine-protein kinase Src (Homo sapiens) (UniProt P12931); assay: Inhibition of recombinant pp60c-Src at 25 uM by Western blotting
Chain of Proto-oncogene tyrosine-protein kinase Src (Homo sapiens) (P12931 2-536 limits assumed): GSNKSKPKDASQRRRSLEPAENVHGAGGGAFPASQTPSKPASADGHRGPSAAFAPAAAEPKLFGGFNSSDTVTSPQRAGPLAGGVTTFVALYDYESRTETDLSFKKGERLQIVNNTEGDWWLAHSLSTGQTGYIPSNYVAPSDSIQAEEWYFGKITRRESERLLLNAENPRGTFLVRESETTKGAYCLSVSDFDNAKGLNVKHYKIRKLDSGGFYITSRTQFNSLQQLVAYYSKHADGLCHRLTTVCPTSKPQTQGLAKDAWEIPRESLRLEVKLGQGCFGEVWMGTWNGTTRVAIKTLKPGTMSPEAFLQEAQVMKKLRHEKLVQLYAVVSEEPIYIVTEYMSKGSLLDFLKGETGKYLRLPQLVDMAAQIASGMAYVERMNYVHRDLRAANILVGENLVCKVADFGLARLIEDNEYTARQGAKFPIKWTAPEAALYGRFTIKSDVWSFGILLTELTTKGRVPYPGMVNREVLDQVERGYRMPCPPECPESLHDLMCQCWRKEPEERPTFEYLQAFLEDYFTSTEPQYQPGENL
Procedure, shortened: (§1)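 Cell-free c-Src kinase assay, with compound tested at 25 μM.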

[3] = target: Non-receptor tyrosine-protein kinase TYK2 (Homo sapiens) (UniProt P29597); assay: Inhibition of TYK2 transfected in mouse embryonic fibroblasts at 25 uM by Western blotting
Chain of Non-receptor tyrosine-protein kinase TYK2 (Homo sapiens) (P29597 whole entry): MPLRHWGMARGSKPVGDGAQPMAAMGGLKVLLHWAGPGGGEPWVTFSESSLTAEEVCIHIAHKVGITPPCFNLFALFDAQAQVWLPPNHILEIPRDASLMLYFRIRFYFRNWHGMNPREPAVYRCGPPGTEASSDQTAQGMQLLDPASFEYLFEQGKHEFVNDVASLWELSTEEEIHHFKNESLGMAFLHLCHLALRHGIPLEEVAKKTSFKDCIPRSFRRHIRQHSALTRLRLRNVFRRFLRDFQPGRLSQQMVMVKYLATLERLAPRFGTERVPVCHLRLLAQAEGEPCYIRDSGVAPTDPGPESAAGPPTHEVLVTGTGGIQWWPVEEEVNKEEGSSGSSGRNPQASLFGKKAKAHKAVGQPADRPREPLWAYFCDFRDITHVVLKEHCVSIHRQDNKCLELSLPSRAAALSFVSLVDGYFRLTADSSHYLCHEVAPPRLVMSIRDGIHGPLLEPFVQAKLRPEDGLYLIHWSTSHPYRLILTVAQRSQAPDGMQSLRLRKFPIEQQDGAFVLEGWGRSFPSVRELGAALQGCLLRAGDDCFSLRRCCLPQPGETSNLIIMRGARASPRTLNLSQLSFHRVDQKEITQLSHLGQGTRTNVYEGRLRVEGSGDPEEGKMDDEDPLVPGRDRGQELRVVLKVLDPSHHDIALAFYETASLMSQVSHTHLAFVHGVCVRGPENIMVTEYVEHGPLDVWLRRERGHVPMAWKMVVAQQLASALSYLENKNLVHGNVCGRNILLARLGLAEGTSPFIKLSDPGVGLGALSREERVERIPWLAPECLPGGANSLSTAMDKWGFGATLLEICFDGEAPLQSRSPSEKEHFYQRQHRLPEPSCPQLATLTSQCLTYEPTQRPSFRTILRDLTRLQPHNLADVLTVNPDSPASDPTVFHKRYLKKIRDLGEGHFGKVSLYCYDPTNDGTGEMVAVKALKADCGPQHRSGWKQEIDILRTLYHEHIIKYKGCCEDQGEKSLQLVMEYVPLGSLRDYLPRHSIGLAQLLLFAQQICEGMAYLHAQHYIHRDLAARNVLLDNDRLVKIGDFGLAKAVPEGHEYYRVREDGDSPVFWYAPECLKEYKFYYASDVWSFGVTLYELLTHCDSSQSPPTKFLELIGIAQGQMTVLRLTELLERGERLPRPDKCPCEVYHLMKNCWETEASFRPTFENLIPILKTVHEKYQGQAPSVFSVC
Procedure, shortened: (§2)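 TYK2 autophosphorylation was measured within intact cells, with compound present at 25 μM.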

[4] = target: Non-receptor tyrosine-protein kinase TYK2 (Homo sapiens) (UniProt P29597); assay: Inhibition of TYK2 autophosphorylation transfected in mouse embryonic fibroblasts at 25 uM by Western blotting; procedure, shortened: as §2
[5] = target: Proto-oncogene tyrosine-protein kinase Src (Homo sapiens) (UniProt P12931); assay: Inhibition of recombinant pp60c-Src autophosphorylation at 25 uM by Western blotting; procedure, shortened: as §1
HEL [6] = assay: Growth inhibition of HEL cells harboring Val617Phe mutation in JAK2 assessed as reduction in cell number at 0.001 to 10 uM after 48 hrs using trypan blue staining by hemocytometry; type: functional, cell-based; conditions: Homo sapiens
Procedure, shortened: (§3)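 Four lines were compared: HEL (JAK2-Val617Phe on both alleles), CMK (JAK3-Ala572Val), Raji (c-Myc/heavy-chain locus translocation) and BSC-40 (green monkey kidney epithelial, SV-40 large T immortalized). Cells were exposed to compound over 10−9 to 10−4 M, and the read-out was cell number.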

Raji [7] = assay: Growth inhibition of human Raji cells possessing […] between c-Myc gene on chromosome 8 and heavy chain locus on chromosome 14 assessed as reduction in cell number at 0.001 to 10 uM after 48 hrs using trypan blue staining by hemocytometry; type: functional, cell-based; procedure, shortened: as §3
CMK [8] = assay: Growth inhibition of human CMK cells harboring Ala572Val mutation in JAK3 assessed as reduction in cell number at 0.001 to 10 uM after 48 hrs using trypan blue staining by hemocytometry; type: functional, cell-based; procedure, shortened: as §3
BSC-40 [9] = assay: Growth inhibition of african green monkey BSC40 cells immortalized with SV40 large T antigen assessed as reduction in cell number at 0.001 to 10 uM after 48 hrs using trypan blue staining by hemocytometry; type: functional, cell-based; conditions: Chlorocebus aethiops; procedure, shortened: as §3
HEL [10] = assay: Growth inhibition of HEL cells harboring Val617Phe mutation in JAK2 assessed as reduction in cell number at 100 uM after 48 hrs using trypan blue staining by hemocytometry; type: functional, cell-based; conditions: Homo sapiens; procedure, shortened: as §3
Raji [11] = assay: Growth inhibition of human Raji cells possessing […] between c-Myc gene on chromosome 8 and heavy chain locus on chromosome 14 assessed as reduction in cell number at 100 uM after 48 hrs using trypan blue staining by hemocytometry; type: functional, cell-based; procedure, shortened: as §3
CMK [12] = assay: Growth inhibition of human CMK cells harboring Ala572Val mutation in JAK3 assessed as reduction in cell number at 100 uM after 48 hrs using trypan blue staining by hemocytometry; type: functional, cell-based; procedure, shortened: as §3
BSC-40 [13] = assay: Growth inhibition of african green monkey BSC40 cells immortalized with SV40 large T antigen assessed as reduction in cell number at 100 uM after 48 hrs using trypan blue staining by hemocytometry; type: functional, cell-based; conditions: Chlorocebus aethiops; procedure, shortened: as §3
[14] = Inhibition of pathological growth of human hematopoietic progenitor cells isolated from polycythemia vera patient assessed as erythroid colony formation at 2.5 uM after 14 days in absence of erythropoietin; type: functional; conditions: 336 h, read-out: GI
[15] = system: Tyrosine-protein kinase JAK2 (Homo sapiens), O60674 [V617F]; assay: (§4) Inhibition of recombinant JAK2-Val617Phe kinase activity after 30 mins by luminometry
Chain of Tyrosine-protein kinase JAK2 (Homo sapiens), O60674 [V617F] (O60674 whole entry V617F): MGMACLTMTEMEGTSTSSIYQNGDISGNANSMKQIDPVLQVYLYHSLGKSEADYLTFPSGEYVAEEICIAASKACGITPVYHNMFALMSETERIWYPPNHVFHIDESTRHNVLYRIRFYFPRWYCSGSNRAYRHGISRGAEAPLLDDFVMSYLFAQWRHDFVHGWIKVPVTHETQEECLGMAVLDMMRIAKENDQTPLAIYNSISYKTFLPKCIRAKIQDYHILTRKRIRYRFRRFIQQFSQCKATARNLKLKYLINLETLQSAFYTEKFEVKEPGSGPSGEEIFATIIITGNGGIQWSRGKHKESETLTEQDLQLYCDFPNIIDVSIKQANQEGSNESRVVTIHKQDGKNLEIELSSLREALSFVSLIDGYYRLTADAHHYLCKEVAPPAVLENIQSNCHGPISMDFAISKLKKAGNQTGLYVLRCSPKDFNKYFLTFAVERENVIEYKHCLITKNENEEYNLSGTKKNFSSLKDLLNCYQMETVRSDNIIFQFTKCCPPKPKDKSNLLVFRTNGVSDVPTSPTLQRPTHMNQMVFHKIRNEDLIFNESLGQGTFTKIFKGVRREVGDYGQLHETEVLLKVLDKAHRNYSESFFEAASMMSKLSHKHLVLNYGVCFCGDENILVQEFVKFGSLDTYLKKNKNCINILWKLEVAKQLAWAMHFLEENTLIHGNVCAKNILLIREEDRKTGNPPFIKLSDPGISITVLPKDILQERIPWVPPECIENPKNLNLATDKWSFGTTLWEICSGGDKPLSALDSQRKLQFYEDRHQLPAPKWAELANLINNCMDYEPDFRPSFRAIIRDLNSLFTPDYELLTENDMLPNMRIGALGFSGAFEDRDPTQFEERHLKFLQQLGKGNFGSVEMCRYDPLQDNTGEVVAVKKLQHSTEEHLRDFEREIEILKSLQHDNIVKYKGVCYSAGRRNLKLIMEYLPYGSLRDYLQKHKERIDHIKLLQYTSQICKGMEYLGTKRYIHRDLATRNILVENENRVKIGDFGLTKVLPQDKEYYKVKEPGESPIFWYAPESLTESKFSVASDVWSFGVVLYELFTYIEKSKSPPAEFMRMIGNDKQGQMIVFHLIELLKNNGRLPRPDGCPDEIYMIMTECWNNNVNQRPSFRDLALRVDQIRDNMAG
Procedure, shortened: (§5)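 Cell-free kinase assay. Recombinant JAK2-Val617Phe protein (JH1+JH2) was incubated with increasing inhibitor concentrations. After the kinetic reactions, relative kinase inhibition was determined from the residual ATP level in each reaction.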

[16] = target: Tyrosine-protein kinase JAK2 (Homo sapiens, UniProt O60674, V617F); assay: as §4; procedure, shortened: as §5
Chain of Tyrosine-protein kinase JAK2 (O60674 whole entry V617F): as above

HEL [17] = assay: Reduction in phospho-JAK2 [pYpY1007/1008] level in HEL cells after 48 hrs by […]; type: functional, cell-based; conditions: Homo sapiens
Procedure, shortened: (§6)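 HEL cells were treated across varying compound concentrations and exposure times. Phospho-JAK2 protein levels were then measured in the cells.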

HEL [18] = assay: Reduction in phospho-JAK2 [pYpY1007/1008] level in HEL cells at 25 uM by […]; type: functional, cell-based; conditions: Homo sapiens, TDE = time-dependent effect; procedure, shortened: as §6
[19] = system: Tyrosine-protein kinase JAK2 (Homo sapiens), O60674 [V617F]; assay: Inhibition of recombinant JAK2-Val617Phe kinase activity at 25 uM after 30 mins by luminometry; procedure, shortened: as §5
[20] = Inhibition of pathological growth of human hematopoietic progenitor cells isolated from polycythemia vera patient assessed as erythroid colony formation at 2.5 uM after 14 days in absence of erythropoietin; conditions: 336 h, read-out: GI

SMILES	inhibition of growth at 25 µM (HEL [1]) [%]	other results
COc1ccc2nc(NC(=O)Nc3ccc(C)c(NC(=O)Nc4nc5ccc(OC)cc5s4)c3)sc2c1	57	
C/C(CC(=O)c1ccccc1)=N/CCCCC/N=C(\C)CC(=O)c1ccccc1	31	
O=C(/C=C(\O)c1ccc(F)cc1)C(=O)/C=C(\O)c1ccc(F)cc1	36	
CC1=CN=C(NCCCCNC2=NC=C(C)/C(=C3/C=CC=CC3=O)N2)N/C1=C1/C=CC=CC1=O	16	
O=C1C=Cc2ccccc2/C1=C/NNS(=O)(=O)c1cc(Cl)c(Cl)cc1Cl	51	
O=C(Nc1ccc(Cc2ccc(NC(=O)Nc3cccc(C4=NCCN4)c3)cc2)cc1)Nc1cccc(C2=NCCN2)c1	13	
CCc1[nH]nc(-c2ccc(OC)cc2)c1-c1ccccc1O	40	
O=C(CC(=O)c1ccccc1)CC(O)(/C=C/c1ccccc1)c1ccccc1 (stereo unspecified)	15	
O=C(NCCNCCO)c1cccc(Nc2cc(O)c(O)c3ccccc23)c1	42	
C/C(CC(=O)c1ccccc1)=N/CCCC/N=C(/C)CC(=O)c1ccccc1	19	
O=C1C=Cc2ccccc2/C1=C/N/N=C(\C(=O)c1ccccc1)c1ccccc1	27	
CCCCCCCCNC(C(=O)c1ccc(Cl)cc1)c1ccc(Cl)cc1 (stereo unspecified)	7	
O=C(CC(=O)CC(=O)c1ccccc1)CC(=O)c1ccccc1	67	
O=C(c1cccc([N+](=O)[O-])c1)c1c(O)oc2ccccc2c1=O	40	
O=C1C=C(NCCCC2CCCN3CCCCC23)C(=O)c2ccccc21 (stereo unspecified)	27	
O=C(Nc1ccccc1)Nc1ccc2ccccc2c1	38	
CC/C(=C(/CC)c1ccc(O)c(CN(CC)CC)c1)c1ccc(O)c(CN(CC)CC)c1	> 99	inhibition [2]: inactive; inhibition [3]: inactive; inhibition [4]: inactive; inhibition [5]: inactive; growth inhibition (GI) (HEL [6]): Active; growth inhibition (GI) (Raji [7]): inactive; growth inhibition (GI) (CMK [8]): inactive; growth inhibition (GI) (BSC-40 [9]): inactive; growth inhibition (GI) (HEL [10]): Active; growth inhibition (GI) (Raji [11]): Active; growth inhibition (GI) (CMK [12]): Active; growth inhibition (GI) (BSC-40 [13]): Active; inhibition of growth at 2.5 µM [14]: > 50%; Activity [15]: Dose-dependent effect; IC50 [16]: 60 nM; Activity (HEL [17]): Dose-dependent effect; Activity (HEL [18]): tde; inhibition [19]: > 99%; inhibition of growth at 2.5 µM [20]: > 50%
Nc1ccc(C(=O)Nc2ccc3cc(S(=O)(=O)O)cc(O)c3c2)cc1	39	
O=[N+]([O-])c1cc(/C=N/NS(=O)(=O)c2cc(Cl)c(Cl)cc2Cl)ccc1Cl	27	

SMILES	inhibition of growth at 25 µM (HEL [1]) [%]	other results
OC1C=C(c2ccccc2)C(c2ccccc2)C(c2ccccc2)C1 (stereo unspecified)	27	
O=C(Nc1cc(Cl)ccc1Cl)Nc1ccc(Cl)cc1C(=O)c1ccccc1	24	
CC(CCc1ccccn1)(CCc1ccccn1)C(=O)c1ccccc1		inhibition [5]: inactive
NC(=O)c1cc(NC(=O)c2ccc(C(=O)Nc3cc(C(N)=O)cc(C4=NCCN4)c3)cc2)cc(C2=NCCN2)c1	10	
Cc1c(O)c2ccccc2c2c1sc(NCCCN(CCO)CCO)[n+]2C	41	
O=C(/C=C(\C=C\c1ccccc1)c1ccccc1)CC(=O)c1ccccc1	11	
CC(=O)c1c(O)cc(O)cc1-c1cc(=O)c2c(O)ccc(C(C)=O)c2o1	42	
O=P(O)(c1ccc(Cl)cc1)c1ccc(Cl)cc1	13	
COc1ccc(-c2n[nH]c(=S)c(-c3ccccc3)c2-c2ccccc2)cc1	44	
O=C(CN1C=C(/C=N/O)C=CC1)C1CCC(C2CCC(C(=O)CN3CCCC(/C=N/O)C3)CC2)CC1 (stereo unspecified)	8	
NC(CSSCC(N)C(=O)c1ccccc1)C(=O)c1ccccc1 (stereo unspecified)	30	
CC(C)(C)n1nc(-c2ccc(Cl)cc2)c2c(N)ncnc21		inhibition [5]: Active
CCc1c(C#N)c(N)c2c(N)c(C(=O)c3ccccc3)sc2c1C	30	
O=C(Nc1ccc(Oc2ccc(NC(=O)Nc3ccc(-c4ccccc4)cc3)cc2)cc1)Nc1ccc(-c2ccccc2)cc1	13	
CCCCCCCNC1=C(OCC)C(=O)c2ccccc2C1=O	24	
Cc1cc(Cl)ccc1Nc1sc(C(=O)c2cc3cc(Cl)ccc3o2)c(N)c1C#N	55	
O/N=C(\c1ccccc1)c1ccc[n+](CCc2ccccc2)c1	38	
CC(=O)c1cc(Cl)ccc1OCC(O)CNc1ccccc1C(=O)c1ccccc1 (stereo unspecified)	41	
